Compound activity from PubChem.
D1 mod: allosteric modulators of human D1 dopamine receptor. P21728. HEK293 D1, CRE-luciferase, dopamine EC30 potentiation; actives deviate in either direction. B-score at 10 µM. 5.9% of 58,000 active. AID 641;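 active = luminescence count or its row- and column-corrected plate score outside the 99.7% band of the plate's sample wells, on either side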
Target sequence (P21728 whole entry, looked up): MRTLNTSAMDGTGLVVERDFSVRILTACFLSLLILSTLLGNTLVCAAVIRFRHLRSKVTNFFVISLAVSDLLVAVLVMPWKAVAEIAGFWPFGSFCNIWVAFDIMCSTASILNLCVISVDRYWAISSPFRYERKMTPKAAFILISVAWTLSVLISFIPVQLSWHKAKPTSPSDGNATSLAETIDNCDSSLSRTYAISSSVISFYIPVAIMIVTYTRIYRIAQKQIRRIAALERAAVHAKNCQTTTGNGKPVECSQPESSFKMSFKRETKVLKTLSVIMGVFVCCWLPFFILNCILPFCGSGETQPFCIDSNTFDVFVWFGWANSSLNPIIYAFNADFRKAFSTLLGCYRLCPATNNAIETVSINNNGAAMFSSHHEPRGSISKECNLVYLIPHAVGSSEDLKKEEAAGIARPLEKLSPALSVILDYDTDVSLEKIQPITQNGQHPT
PostGolgi yeast: growth inhibition of a yeast mutant, post-Golgi transport screen; 0.9% of 98,000 active; inhibition, % at 10 µM; post-Golgi transport phenotypic cell assay; AID 739;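 note: yeast cells grown in 1536-well plates; yeast grown about 18 h at 30C before absorbance read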
E coli WT exp: E. coli BW25113 growth inhibition, expanded screen; OD600 absorbance; growth inhibition, % at 100 µM; 0.15% of 98,000 active; AID 710;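 active = growth inhibition above about 50% at one test dose, limit read from the data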;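 note: growth measured after 20 h incubation at 37 °C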
hDAT+cocaine: human DAT dopamine uptake with cocaine, either direction. Q01959. LLC-PK1 hDAT cells, [14C]-dopamine uptake with cocaine IC80; actives deviate in either direction. B-score at 10 µM. 1.3% of 110,000 active;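 active = Z score or B-score, a plate-position-corrected score, falls beyond the plate's 99.7% confidence bounds, in either direction; inactive = both scores lie inside the 99.7% bounds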;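 note: scored against the spread of the other compound wells on the same plate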
tolC growth inh: blocks growth of E. coli BW25113 tolC mutant; AID 573; growth inhibition, % at 10 µM (by protocol); 2.2% of 65,000 active; OD615;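 active = growth inhibition at or above a cutoff equal to the mean over every tested compound plus 3 SD, cut at about 60% in these data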;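 note: growth measured after 20 h incubation at 37 °C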
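test system = E. coli BW25113 ΔtolC::kan bacteria | medium = LB with kanamycin 50 µg/mL | signal = OD at 615 nm | schedule = 37 °C, 20 h exposure | evaluation = % inhibition of E. coli growth | compound dosing = one dose of 10 µM final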
PostGolgi ctrl: inhibits growth of the yeast control strain. efflux-deficient yeast background strain, growth absorbance A615, 16 h. inhibition, % at 10 µM. 5% of 98,000 active. AID 738
Numbers without * were called inactive; nt = not tested or not shown. Rows were chosen to be rich in hits. Some 9.3% of all compounds tested hit in one or more screens of this group. Cut-off read from the data, not from the text of the source, unless noted: active = inhibition above about 30%; inactive = the rest.

SMILES	D1 mod	PostGolgi yeast	E coli WT exp	hDAT+cocaine	tolC growth inh	PostGolgi ctrl
O=C(Nc1cccc(-c2nc3cccnc3s2)c1)c1ccco1	-2.09	10.8	-6.0	1.85	54.6	1.9
O=C(N1CCN(c2ccccc2)CC1)C12CC3CC(CC(C3)C1)C2	-1.48	12.4	-2.0	-0.55	10.8	44.9*
COC(=O)c1cn(CC(=O)N2CCCCC2C)c2ccccc12 (stereo not drawn)	nt	-0.5	-1.0	0.0601	nt	1.0
CC1=C(C(=O)OCCOC(C)C)C(c2cc3c(cc2Br)OCO3)CC(=O)N1 (stereo not drawn)	nt	15.9	-3.0	0.319	nt	32.0*
COc1cccc(N2[C@@H](CC(C)=O)c3ccc(/C=C/C(C)=O)cc3S2(=O)=O)c1	nt	nt	nt	-0.19	nt	nt
Cc1cc(C)cc(N(CC(=O)N2CCn3c2nc2ccccc23)S(=O)(=O)c2c(C)noc2C)c1	0.151	-5.8	1.0	0.154	15.2	13.0
Nn1c(CN2CCCCC2)nc2ccccc2c1=O	-0.974	-2.0	0.0	-0.518	-10.1	30.8*
COc1ccc(C2/C=C\CN(C(=O)C3CCCC3)[C@H](Cc3ccccc3)C(=O)N2Cc2ccc(F)cc2)cc1 (stereo partly drawn)	nt	nt	nt	-0.161	nt	nt
O=C(NC1CCCCC1)C1CC=CCC1C(=O)OCC(Cl)=C(Cl)Cl (stereo not drawn)	nt	-8.3	5.0	0.287	nt	20.5
COCCn1nnnc1CN(CCc1ccccc1)Cc1cc2ccc(C)cc2[nH]c1=O	0.0821	-12.1	-4.0	2.07	31.6	11.8
CS(=O)(=O)N(Cc1ccc(C(=O)Nc2ccccc2Sc2ccccc2)cc1)c1ccccc1	nt	-5.2	-4.0	-1.62	nt	4.6
CCOC(=O)c1cc(-c2ccccc2)nc2c1c(C)nn2-c1ccccn1	nt	-3.4	-6.0	1.02	nt	41.7*
CC1(C)C(C=C(Cl)Cl)C1C(=O)N1CCN(c2ccccc2)CC1 (stereo not drawn)	-1.35	2.9	-12.0	0.822	43.8	70.5*
CC1(c2nnc(Cc3ccccc3)o2)CC(c2cccc(Cl)c2)=NO1 (stereo not drawn)	nt	nt	nt	0.449	nt	nt
CCn1cc(C(=O)Nc2nncs2)c(=O)c2cc(F)c(N3CCN(C(=O)c4ccco4)CC3)cc21	0.775	nt	nt	nt	100.0*	nt
COc1cc(N)c(Cl)cc1C(=O)N[C@@H]1CCN(CCCOc2ccc(F)cc2)C[C@@H]1OC	nt	nt	nt	2.06	nt	nt
Cc1cc(C)nc(-n2nc(C)cc2NC(=O)CNCc2ccccc2)n1	nt	11.1	-4.0	0.532	nt	8.4
CCOCCOCN(C#N)c1nc(OC)nc(N(C)C)n1	nt	-4.6	0.0	-1.06	8.6	1.5
CCOC(=O)C(CCC#N)(CCC#N)C(=O)OCC	0.755	8.2	3.0	0.64	-17.0	-3.8
O=C(CSc1nnc(C2CC2)n1Cc1ccccc1)c1ccc(S(=O)(=O)N2CCOCC2)cc1	0.213	21.0	4.0	-0.173	6.3	-1.1
COc1ccc(CCNC(=O)CCC2COc3ccccc3O2)cc1OC (stereo not drawn)	nt	13.9	11.0	1.07	nt	-2.3
Cc1ccc(N=Nc2c(N)[nH]n3c(=O)cc(-c4ccccc4)nc23)cc1	nt	19.7	-5.0	1.64*	nt	9.8
Cn1c(CNc2ccc(Cl)cc2)nnc1SCc1ccccc1	-0.542	105.3*	11.0	0.281	19.2	95.9*
Nc1cc(=O)[nH]c(SCC(=O)Nc2cc(Cl)cc(Cl)c2)n1	nt	-10.3	-1.0	-0.172	nt	17.4
O=C(Nc1cccc2cccnc12)c1ccc(Br)o1	2.43	16.5	7.0	0.0262	92.5*	15.9
SMILES	D1 mod	PostGolgi yeast	E coli WT exp	hDAT+cocaine	tolC growth inh	PostGolgi ctrl
CC(C)(C)C(=O)Cn1c(=N)n(Cc2ccccc2Cl)c2ccccc21	nt	2.6	-6.0	0.396	nt	15.4
COc1cc(C2C(C(=O)c3ccco3)=C(O)C(=O)N2CCc2ccccc2)ccc1O (stereo not drawn)	nt	7.5	7.0	-3.27*	24.5	27.7
COc1ccc(C2=NOC(C)(c3nnc(-c4ccc(Cl)cc4)o3)C2)cc1 (stereo not drawn)	nt	nt	nt	0.31	nt	nt
COc1cc(C2C3CN(C)CC=C3C(C#N)=C(N)C2(C#N)C#N)ccc1OC(C)C (stereo not drawn)	-4.87*	2.9	4.0	0.925	-0.1	7.7
O=C(Oc1c(Cl)cc(Cl)c2cccnc12)N1CCOCC1	nt	14.2	3.0	-0.312	-10.2	21.6
CN(C)S(=O)(=O)c1ccc(C(=O)N2CCCC2c2nc3ccccc3s2)cc1 (stereo not drawn)	-0.579	16.3	-7.0	-1.42	-1.6	9.5
COc1ccc(-n2c(-c3ccccc3)nc(=S)c3c2CCCC3)cc1	nt	-0.5	2.0	nt	nt	64.3*
CCOc1cc(CNCCO)cc(Br)c1OCc1cccs1	nt	-10.8	11.0	-0.00402	nt	-0.7
Nc1n[nH]c(S(=O)(=O)CCCc2ccccc2)n1	nt	5.4	9.0	-0.675	-26.3	0.3
Cc1ccc(-n2nnnc2SCC(=O)N2CC(=O)Nc3ccccc32)cc1	nt	3.7	4.0	1.81	nt	10.5
COc1ccc(-c2nc(CSCC(=O)N3CCC(C(N)=O)CC3)c(C)o2)cc1OC	0.709	-5.3	-3.0	0.5	-12.4	-10.7
O=C(Cc1ccccc1)Nc1ccc(N2CCCC2)cc1	nt	-6.2	-8.0	1.4	nt	5.7
O=C(NCc1cccs1)C1CCN(S(=O)(=O)c2cccc3nsnc23)CC1	0.222	-8.8	-2.0	0.207	-14.2	-7.7
COc1ccc(/C=C/C(=O)Nc2ccccc2C(=O)O)cc1OC	-7.83*	nt	nt	1.28	15.8	nt
COc1ccc(Cl)cc1C(=O)Nc1ccccc1N1CCN(C)CC1	-3.2	18.9	6.0	3.49*	3.5	15.2
O=C(CCN1C(=O)C2C3C=CC(C3)C2C1=O)Nc1ccccn1 (stereo not drawn)	-0.62	-9.3	-7.0	-0.0782	-10.3	9.1
CCc1ccccc1NC(=O)CSc1nc(-c2ccccc2)nn1C(=O)c1cccc([N+](=O)[O-])c1	nt	-2.5	-3.0	5.36*	nt	6.2
O=C1CC(c2ccccc2F)c2cc3c(cc2N1)CCC3 (stereo not drawn)	nt	4.4	-7.0	nt	nt	29.5
COc1cc(/C=N/N2CCN(C3c4ccccc4-c4ccccc43)CC2)ccc1O	nt	-16.5	-8.0	-1.76*	nt	21.3
COc1ccc(NC(=O)NCCN2CCN(c3cccc(Cl)c3)CC2)cc1	-0.685	42.6*	4.0	-0.218	-5.1	42.1*
Cn1cccc1/C=C1\CCC/C(=C\c2cccn2C)C1=O	nt	9.5	2.0	0.183	nt	40.8*
CCCCOc1ccc(Cl)cc1Nc1nc(NCCO)nc(N2CCCC2)n1	nt	nt	nt	-1.06	nt	nt
Cn1c(=O)c2c(SCc3ccccn3)nc(CC(C)(C)C)nc2n(C)c1=O	nt	3.1	0.0	0.27	nt	34.1*
COc1ccc(OC)c(-c2cc(C(=O)Nc3c(C)nn(Cc4ccc(Cl)cc4)c3C)no2)c1	1.55	-8.6	-7.0	nt	40.2	33.5*
COc1ccc(-c2cc(C3CCN(c4ccc(C(C)=O)cc4[N+](=O)[O-])CC3)[nH]n2)cc1	nt	21.3	-11.0	0.661	nt	37.1*
